This is an account of results in ChEMBL document CHEMBL1142660, “Optimization and validation of a docking-scoring protocol; application to virtual screening for COX-2 inhibitors” (J Med Chem, 2005).

Assay [1] addresses Prostaglandin G/H synthase 1 (Homo sapiens) (UniProt P23219). Kind of assay: Inhibition of COX-1 in human immunoassay. On the set-up: concentration or dose not given beside the values.
Assay [2] has as its target T1, Prostaglandin G/H synthase 2 (Homo sapiens) (UniProt P35354).
T1 sequence (whole entry): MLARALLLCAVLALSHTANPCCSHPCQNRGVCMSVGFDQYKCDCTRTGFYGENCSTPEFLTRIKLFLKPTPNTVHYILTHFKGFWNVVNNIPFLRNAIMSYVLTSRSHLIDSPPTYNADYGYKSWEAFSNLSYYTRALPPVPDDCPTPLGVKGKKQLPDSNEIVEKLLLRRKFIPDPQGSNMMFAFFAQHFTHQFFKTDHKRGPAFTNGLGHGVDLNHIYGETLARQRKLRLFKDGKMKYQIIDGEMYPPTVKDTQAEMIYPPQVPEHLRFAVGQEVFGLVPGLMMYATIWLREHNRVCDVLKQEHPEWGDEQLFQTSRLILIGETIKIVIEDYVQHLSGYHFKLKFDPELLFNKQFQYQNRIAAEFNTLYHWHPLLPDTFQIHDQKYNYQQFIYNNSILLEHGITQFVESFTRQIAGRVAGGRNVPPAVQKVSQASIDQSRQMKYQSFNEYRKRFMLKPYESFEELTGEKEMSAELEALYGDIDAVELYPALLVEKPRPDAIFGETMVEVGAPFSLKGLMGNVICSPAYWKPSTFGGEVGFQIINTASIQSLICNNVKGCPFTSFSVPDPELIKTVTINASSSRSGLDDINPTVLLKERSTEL
Nature of the assay: Inhibition of COX-2 in human immunoassay. Also on record: concentration or dose not given beside the values. The essentials:
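Human COX-2 enzyme immunoassay kit, run per the manufacturer's instructions. Each compound was tested at a single concentration of 1 µM, and the read-out was percent inhibition of enzyme activity.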

Prostaglandin G/H synthase 1 (Homo sapiens), sequence (P23219 whole entry): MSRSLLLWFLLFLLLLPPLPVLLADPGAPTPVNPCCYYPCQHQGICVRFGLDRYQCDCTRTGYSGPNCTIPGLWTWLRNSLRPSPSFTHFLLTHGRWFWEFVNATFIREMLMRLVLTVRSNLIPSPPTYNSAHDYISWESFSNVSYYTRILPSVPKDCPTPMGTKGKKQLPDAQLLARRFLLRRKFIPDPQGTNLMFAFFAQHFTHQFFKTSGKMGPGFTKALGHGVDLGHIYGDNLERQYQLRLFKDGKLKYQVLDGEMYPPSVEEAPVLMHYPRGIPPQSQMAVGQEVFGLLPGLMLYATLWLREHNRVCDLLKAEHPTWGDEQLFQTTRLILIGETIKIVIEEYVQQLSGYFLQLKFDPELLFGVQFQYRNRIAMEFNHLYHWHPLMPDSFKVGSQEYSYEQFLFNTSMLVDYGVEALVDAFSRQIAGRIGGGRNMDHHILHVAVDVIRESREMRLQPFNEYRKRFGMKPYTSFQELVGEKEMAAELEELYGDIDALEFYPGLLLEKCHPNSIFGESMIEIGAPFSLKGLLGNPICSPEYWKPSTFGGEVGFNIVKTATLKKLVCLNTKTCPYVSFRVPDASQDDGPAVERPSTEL

Take `NS(=O)(=O)c1ccc(N/C=C/C(=O)c2ccncc2)cc1`: the Enzyme inhibition in assay [1] was determined as 11%; in assay [2] it was 42%.
For `NS(=O)(=O)c1ccc(Nc2nc(-c3ccccc3)cs2)cc1` the same measures were 61% and 29%.
For `NS(=O)(=O)c1ccc(CCNC(=O)c2ccccc2Br)cc1` the same measures were 46% and 10%.
For `NS(=O)(=O)c1ccc(NC(=S)NC(=O)c2ccc(Cl)cc2Cl)cc1` the same measures were 8% and 22%.
Consider `Cc1onc(-c2ccccc2)c1C(=O)Nc1ccc(S(N)(=O)=O)cc1`, for which the values for the Enzyme inhibition in assay [1] and in assay [2] were 23% and 48%, respectively.
With `NS(=O)(=O)c1ccc(NC2=CC(=O)C(=O)c3ccccc32)cc1`, the Enzyme inhibition in assay [1] turned out to be 14%; in assay [2] it was 27%.
On the same counts, the results for `C/C(=N\Nc1ccc(S(N)(=O)=O)cc1)c1ccccn1` are 38% and 39%.
In the case of `NS(=O)(=O)c1ccc(CCNS(=O)(=O)c2ccccc2[N+](=O)[O-])cc1`, the results for the Enzyme inhibition in assay [1] and in assay [2] were 61% and 22%, respectively.
On the same counts, the results for `CS(=O)(=O)c1cc(Nc2ccc(Br)cc2)ncn1` are 14% and 60%.
Take `NS(=O)(=O)c1ccc(NCc2cnc3ccccc3n2)cc1`: the Enzyme inhibition in assay [1] came to 11%; in assay [2] it was 54%.
For `NS(=O)(=O)c1ccc(CCNS(=O)(=O)c2ccc(Cl)cc2Cl)cc1` the same measures were 23% and 30%.
As to `NS(=O)(=O)c1ccc(Cl)c(C(=O)Nc2cccc([N+](=O)[O-])c2)c1`, the Enzyme inhibition in assay [1] is 23%; in assay [2], 57%.
